Source: ChEMBL document CHEMBL4257459, “Synergistic antifungal effect of cyclized chalcone derivatives and fluconazole against Candida albicans” (2017)
Converted amounts (≈) assume the structure as drawn.

Tests used:
Candida albicans [1] = assay: Antifungal activity against fluconazole resistant Candida albicans 167-2 by CLSI protocol based broth microdilution method; format: functional
Outline: (§1)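 Broth microdilution per CLSI M27-A3 against clinical C. albicans isolates. Strains sub-cultured at least twice on Tryptone Soya Agar, 37 °C, 48 h. Compounds dissolved in DMSO at 2000 μg mL–1 stock. Fluconazole positive control, plus culture, media and vehicle controls. Run in duplicate; MIC in μg mL–1.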

Candida albicans [2] = assay: Antifungal activity against fluconazole resistant Candida albicans A171 by CLSI protocol based broth microdilution method; format: functional; outline: as §1
Candida albicans [3] = assay: Antifungal activity against fluconazole resistant Candida albicans 167-1 by CLSI protocol based broth microdilution method; format: functional; outline: as §1
Candida albicans [4] = assay: Antifungal activity against fluconazole susceptible Candida albicans 002B1 by CLSI protocol based broth microdilution method; format: functional
Outline: (§2)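 Clinical isolates and control strain subcultured at least twice on TSA, 37 °C, 48 h. MICs by CLSI M27-A3 broth microdilution; compounds dissolved in DMSO to 2000 μg mL–1 stock. Fluconazole positive control, culture, media and DMSO vehicle controls in each run. Duplicate experiments; MIC in μg mL–1.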

Candida albicans [5] = assay: Antifungal activity against fluconazole susceptible Candida albicans 003gr by CLSI protocol based broth microdilution method; format: functional; outline: as §2
Candida albicans [6] = assay: Antifungal activity against fluconazole susceptible Candida albicans 004gr by CLSI protocol based broth microdilution method; format: functional; outline: as §2
Candida albicans [7] = assay: Antifungal activity against fluconazole susceptible Candida albicans 004B1 by CLSI protocol based broth microdilution method; format: functional; outline: as §2
Candida albicans [8] = assay: Antifungal activity against fluconazole susceptible Candida albicans 0079gr by CLSI protocol based broth microdilution method; format: functional; outline: as §2
Candida albicans [9] = assay: Antifungal activity against fluconazole susceptible Candida albicans 0072gr by CLSI protocol based broth microdilution method; format: functional; outline: as §2
Candida albicans [10] = assay: Antifungal activity against Candida albicans ATCC 90028 by CLSI protocol based broth microdilution method; format: functional; outline: as §2
Candida albicans [11] = assay: Antifungal activity against fluconazole resistant Candida albicans A171 in presence of fluconazole by CLSI protocol based broth microdilution method; format: functional
Outline: (§3)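 Checkerboard-style combination with fluconazole at a 1 : 1 ratio, over concentrations 2–4 fold below each agent's MIC alone, by CLSI broth microdilution. Fractional inhibitory concentration index calculated and interpreted as synergy (<0.5), additive (0.5–1), indifferent or antagonistic.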

Candida albicans [12] = assay: Antifungal activity against fluconazole resistant Candida albicans 167-1 in presence of fluconazole by CLSI protocol based broth microdilution method; format: functional; outline: as §3
Candida albicans [13] = assay: Antifungal activity against fluconazole resistant Candida albicans 167-2 in presence of fluconazole by CLSI protocol based broth microdilution method; format: functional; outline: as §3
Candida albicans [14] = assay: Antifungal activity against fluconazole susceptible Candida albicans 002B1 in presence of fluconazole by CLSI protocol based broth microdilution method; format: functional
Candida albicans [15] = assay: Antifungal activity against fluconazole susceptible Candida albicans 003gr in presence of fluconazole by CLSI protocol based broth microdilution method; format: functional
Candida albicans [16] = assay: Antifungal activity against fluconazole susceptible Candida albicans 004gr in presence of fluconazole by CLSI protocol based broth microdilution method; format: functional
Candida albicans [17] = assay: Antifungal activity against fluconazole susceptible Candida albicans 004B1 in presence of fluconazole by CLSI protocol based broth microdilution method; format: functional
Candida albicans [18] = assay: Antifungal activity against fluconazole susceptible Candida albicans 0079gr in presence of fluconazole by CLSI protocol based broth microdilution method; format: functional
Candida albicans [19] = assay: Antifungal activity against fluconazole susceptible Candida albicans 0072gr in presence of fluconazole by CLSI protocol based broth microdilution method; format: functional
Candida albicans [20] = assay: Antifungal activity against Candida albicans ATCC 90028 in presence of fluconazole by CLSI protocol based broth microdilution method; format: functional
Candida albicans [21] = assay: Inhibition of ABC efflux pumps in fluconazole resistant Candida albicans A171 assessed as reduction in energy-dependent rhodamine 6G efflux in presence of 0.1 M glucose after 25 mins by fluorescence assay relative to control
Outline: (§4)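 Cells grown in TSB at 37 °C for 8 h, washed, resuspended in glucose-free PBS at 1 × 10^8 cells. De-energized 45 min with 5 mM deoxyglucose plus 5 mM dinitrophenol. […] Washed, sampled 5–25 min, then 0.1 M glucose added. Absorbance 527 nm, R6G from standard curve.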

Candida albicans [22] = assay: Inhibition of ABC efflux pumps in fluconazole resistant Candida albicans 167-1 assessed as reduction in energy-dependent rhodamine 6G efflux in presence of 0.1 M glucose after 25 mins […] relative to control
Candida albicans [23] = assay: Inhibition of ABC efflux pumps in fluconazole resistant Candida albicans 167-2 assessed as reduction in energy-dependent rhodamine 6G efflux in presence of 0.1 M glucose after 25 mins […] relative to control
Candida albicans [24] = assay: Inhibition of ABC efflux pumps in fluconazole susceptible Candida albicans 002B1 assessed as reduction in energy-dependent rhodamine 6G efflux in presence of 0.1 M glucose after 25 mins […] relative to control
Candida albicans [25] = assay: Inhibition of ABC efflux pumps in fluconazole susceptible Candida albicans 003gr assessed as reduction in energy-dependent rhodamine 6G efflux in presence of 0.1 M glucose after 25 mins […] relative to control
Candida albicans [26] = assay: Inhibition of ABC efflux pumps in fluconazole susceptible Candida albicans 004gr assessed as reduction in energy-dependent rhodamine 6G efflux in presence of 0.1 M glucose after 25 mins by fluorescence assay relative to control; outline: as §4
Candida albicans [27] = assay: Inhibition of ABC efflux pumps in fluconazole susceptible Candida albicans 004B1 assessed as reduction in energy-dependent rhodamine 6G efflux in presence of 0.1 M glucose after 25 mins by fluorescence assay relative to control; outline: as §4
Candida albicans [28] = assay: Inhibition of ABC efflux pumps in fluconazole susceptible Candida albicans 0079gr assessed as reduction in energy-dependent rhodamine 6G efflux in presence of 0.1 M glucose after 25 mins by fluorescence assay relative to control; outline: as §4
Candida albicans [29] = assay: Inhibition of ABC efflux pumps in fluconazole susceptible Candida albicans 0072gr assessed as reduction in energy-dependent rhodamine 6G efflux in presence of 0.1 M glucose after 25 mins […] relative to control
Candida albicans [30] = assay: Inhibition of ergosterol biosynthesis in fluconazole resistant Candida albicans A171 at 0.5 to 1 times MIC relative to control; format: functional
Outline: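 Total sterols quantified by alcoholic KOH extraction in cells grown in 50 ml TSB with compounds at MIC and ½ MIC; untreated and 8 μg mL–1 fluconazole controls. Spectral scan; ergosterol content from A281.5 and A230 absorbances, dilution factor and pellet weight, correcting for 24(28) DHE.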

Candida albicans [31] = assay: Inhibition of ergosterol biosynthesis in fluconazole susceptible Candida albicans ATCC 90028 at 0.5 to 1 times MIC relative to control; format: functional
Outline: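 ATCC90028 grown in 50 ml TSB with MIC and ½ MIC of compound; untreated and 8 μg mL–1 fluconazole controls. Sterols extracted by alcoholic KOH method and spectrophotometrically scanned; ergosterol % calculated from A281.5 and A230 (E values 290 and 518) with dilution factor, per pellet weight.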

Candida albicans [32] = assay: Down regulation of ERG11 gene expression in fluconazole resistant Candida albicans A171 at MIC after 2 hrs by qRT PCR analysis relative to control; format: functional
Outline: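 Cells exposed 2 h to test agents at MIC. Total RNA isolated, cDNA synthesized, qPCR for ERG11 with ACT1 as endogenous control. Triplicate independent experiments, reported as mean ± standard deviation.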

Candida albicans [33] = assay: Down regulation of ERG11 gene expression in fluconazole susceptible Candida albicans ATCC 90028 at MIC after 2 hrs by qRT PCR analysis relative to control; format: functional
Outline: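 Cells exposed to compound at MIC for 2 h; total RNA isolated, cDNA synthesised, ERG11 measured by real-time qPCR with ACT1 as endogenous control. Triplicate independent experiments; mean ± standard deviation.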

| SMILES | MIC (Candida albicans [1]) [µg/mL] | MIC (Candida albicans [2]) [µg/mL] | MIC (Candida albicans [3]) [µg/mL] | MIC (Candida albicans [4]) [µg/mL] | MIC (Candida albicans [5]) [µg/mL] | MIC (Candida albicans [6]) [µg/mL] | MIC (Candida albicans [7]) [µg/mL] | MIC (Candida albicans [8]) [µg/mL] | MIC (Candida albicans [9]) [µg/mL] | MIC (Candida albicans [10]) [µg/mL] | fractional inhibitory concentration index (FICI) (Candida albicans [11]) | fractional inhibitory concentration index (FICI) (Candida albicans [12]) | fractional inhibitory concentration index (FICI) (Candida albicans [13]) | fractional inhibitory concentration index (FICI) (Candida albicans [14]) | fractional inhibitory concentration index (FICI) (Candida albicans [15]) | fractional inhibitory concentration index (FICI) (Candida albicans [16]) | fractional inhibitory concentration index (FICI) (Candida albicans [17]) | fractional inhibitory concentration index (FICI) (Candida albicans [18]) | fractional inhibitory concentration index (FICI) (Candida albicans [19]) | fractional inhibitory concentration index (FICI) (Candida albicans [20]) | other results |
| --- | --- | --- | --- | --- | --- | --- | --- | --- | --- | --- | --- | --- | --- | --- | --- | --- | --- | --- | --- | --- | --- |
| c1ccc(C2=NOC(c3ccc(C4CC(c5ccccc5)=NO4)cc3)C2)cc1 (stereo unspecified) | 8 to 16 (≈ 21.7 to 43.4 µM) | 8 to 16 (≈ 21.7 to 43.4 µM) | 8 to 16 (≈ 21.7 to 43.4 µM) | 2 to 8 (≈ 5.43 to 21.7 µM) | 2 to 8 (≈ 5.43 to 21.7 µM) | 2 to 8 (≈ 5.43 to 21.7 µM) | 2 to 8 (≈ 5.43 to 21.7 µM) | 2 to 8 (≈ 5.43 to 21.7 µM) | 2 to 8 (≈ 5.43 to 21.7 µM) | 2 to 8 (≈ 5.43 to 21.7 µM) | 0.532 - 1.02 | 0.532 - 1.02 | 0.532 - 1.02 | 0.37 - 0.75 | 0.37 - 0.75 | 0.37 - 0.75 | 0.37 - 0.75 | 0.37 - 0.75 | 0.37 - 0.75 | 0.37 - 0.75 | inhibition (Candida albicans [21]): < 20%; inhibition (Candida albicans [22]): < 20%; inhibition (Candida albicans [23]): < 20%; inhibition (Candida albicans [24]): < 20%; inhibition (Candida albicans [25]): < 20%; inhibition (Candida albicans [26]): < 20%; inhibition (Candida albicans [27]): < 20%; inhibition (Candida albicans [28]): < 20%; inhibition (Candida albicans [29]): < 20%; inhibition (INH) (Candida albicans [30]): 49 - 94%; inhibition (INH) (Candida albicans [31]): 66 - 99%; fold change (FC) (Candida albicans [32]): 1.25 - 10; fold change (FC) (Candida albicans [33]): 1.5 - 13 |
| NC(=S)N1N=C(c2ccccc2)CC1c1ccc(C2CC(c3ccccc3)=NN2C(N)=S)cc1 (stereo unspecified) | 125 to 500 (≈ 258 to 1030 µM) | 125 to 500 (≈ 258 to 1030 µM) | 125 to 500 (≈ 258 to 1030 µM) | 8 to 125 (≈ 16.5 to 258 µM) | 8 to 125 (≈ 16.5 to 258 µM) | 8 to 125 (≈ 16.5 to 258 µM) | 8 to 125 (≈ 16.5 to 258 µM) | 8 to 125 (≈ 16.5 to 258 µM) | 8 to 125 (≈ 16.5 to 258 µM) | 8 to 125 (≈ 16.5 to 258 µM) | 0.372 - 1.5 | 0.372 - 1.5 | 0.372 - 1.5 | 0.53 - 2.19 | 0.53 - 2.19 | 0.53 - 2.19 | 0.53 - 2.19 | 0.53 - 2.19 | 0.53 - 2.19 | 0.53 - 2.19 | inhibition (Candida albicans [21]): < 20%; inhibition (Candida albicans [22]): < 20%; inhibition (Candida albicans [23]): < 20%; inhibition (Candida albicans [24]): < 20%; inhibition (Candida albicans [25]): < 20%; inhibition (Candida albicans [26]): < 20%; inhibition (Candida albicans [27]): < 20%; inhibition (Candida albicans [28]): < 20%; inhibition (Candida albicans [29]): < 20%; inhibition (INH) (Candida albicans [30]): 49 - 94%; inhibition (INH) (Candida albicans [31]): 66 - 99%; fold change (FC) (Candida albicans [32]): 1.25 - 10; fold change (FC) (Candida albicans [33]): 1.5 - 13 |
